Measurements from ChEMBL document CHEMBL1122293, “Synthesis, evaluation of chemical reactivity, and murine antineoplastic activity of 2-hydroxy-5-(3,4-dichlorophenyl)-6,7-bis(hydroxymethyl)-2,3-dihydro-1H- pyrrolizine bis(2-propylcarbamate) and 2-acyloxy derivatives as potential water-soluble prodrugs” (J Med Chem, 1983).
≈ marks a conversion by molar mass, not a printed value.

Columns and labels:
[1] = tested on: P388; test: Weight difference at 5 mg/kg (ip)against P388 Lymphocytic Leukemia in mice; format: functional, Mus musculus
In short: (§1)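 Male CDF1 mice inoculated ip with P388 leukemia cells. Nine daily ip doses beginning 24 h later, as suspensions in Klucel or water. Acute toxicity evaluated day 5. Weight difference reported as treated minus control (g).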

[2] = tested on: P388; test: Weight difference at 10 mg/kg (ip)against P388 Lymphocytic Leukemia in mice; format: functional, Mus musculus; in short: as §1
[3] = tested on: B16; test: No. of cures on day 60 at 20 mg/kg (ip) against B16 melanocarcinoma in mice; format: functional, Mus musculus
In short: (§2)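 Female BDF1 mice given ip 0.5 mL of tumor brei (1.0 g tissue per 10 mL). Nine daily ip doses beginning 24 h later, as Klucel suspensions or a water/Tween-80 suspension. Acute toxicity scored day 5; survival read day 60. Cures counted per 10-animal group at day 60; weight difference reported as treated minus control (g).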

[4] = tested on: B16; test: Median survival time of test animals compared to controls at 80 mg/kg (ip) against B16 melanocarcinoma in mice; format: functional, Mus musculus
In short: (§3)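 Female BDF1 mice received B16 tumor brei ip (0.5 mL of 1.0 g tissue per 10 mL). From 24 h later they got nine daily ip doses, suspended in Klucel or water/Tween-80. Acute toxicity was assessed on day 5 and survival was evaluated on day 60. The value is median survival as % T/C, with 10 mice per group and a positive control run in parallel.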

[5] = tested on: B16; test: Median survival time of test animals compared to controls at 5 mg/kg (ip) against B16 melanocarcinoma in mice; format: functional, Mus musculus; in short: as §3
[6] = Water solubility of the compound; format: ADME; details: read-out: S
In short: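 Excess bis(carbamate) (30-60 mg) in 2 mL distilled water, vortexed 10 min, filtered through Teflon wool and diluted. UV absorbance read at 291 nm. Concentration from a linear Beer's law calibration made with a salt standard (r = 0.998).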

[7] = tested on: P388; test: Weight difference at 40 mg/kg (ip)against P388 Lymphocytic Leukemia in mice; format: functional, Mus musculus; in short: as §1
[8] = tested on: B16; test: Weight difference at 80 mg/kg (ip) against B16 melanocarcinoma in mice; format: functional, Mus musculus; in short: as §2
[9] = tested on: P388; test: Weight difference at 20 mg/kg (ip)against P388 Lymphocytic Leukemia in mice; format: functional, Mus musculus; in short: as §1
[10] = tested on: B16; test: Median survival time of test animals compared to controls at 10 mg/kg (ip) against B16 melanocarcinoma in mice; format: functional, Mus musculus; in short: as §3
[11] = tested on: P388; test: Median survival time of test animals compared to controls at 40 mg/kg (ip) against P388 Lymphocytic Leukemia in mice; format: functional, Mus musculus
In short: (§4)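 P388 leukemia cells were given ip to male CDF1 mice. Dosing started 24 h later: nine daily ip doses given as suspensions in Klucel (hydroxypropylcellulose) or in water. Toxicity day was day 5 and evaluation was on day 30. The value is % T/C of median survival time against untreated controls, with a parallel positive-control arm.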

[12] = tested on: P388; test: Median survival time of test animals compared to controls at 5 mg/kg (ip) against P388 Lymphocytic Leukemia in mice; format: functional, Mus musculus; in short: as §4
[13] = tested on: B16; test: Median survival time of test animals compared to controls at 40 mg/kg (ip) against B16 melanocarcinoma in mice; format: functional, Mus musculus; in short: as §3
[14] = tested on: P388; test: Log of the tumor cell population at the end of treatment at 20 mg/kg (ip) against P388 Lymphocytic Leukemia in mice; format: functional, Mus musculus
[15] = tested on: B16; test: Median survival time of test animals compared to controls at 20 mg/kg (ip) against B16 melanocarcinoma in mice; format: functional, Mus musculus; in short: as §3
[16] = tested on: B16; test: No. of cures on day 60 at 5 mg/kg (ip) against B16 melanocarcinoma in mice; format: functional, Mus musculus; in short: as §2
[17] = tested on: P388; test: Log of the tumor cell population at the end of treatment at 10 mg/kg (ip) against P388 Lymphocytic Leukemia in mice; format: functional, Mus musculus
[18] = Half life was determined
[19] = tested on: B16; test: No. of cures on day 60 at 40 mg/kg (ip) against B16 melanocarcinoma in mice; format: functional, Mus musculus; in short: as §2
[20] = tested on: P388; test: Median survival time of test animals compared to controls at 80 mg/kg (ip) against P388 Lymphocytic Leukemia in mice; format: functional, Mus musculus; in short: as §4
[21] = tested on: B16; test: No. of cures on day 60 at 80 mg/kg (ip) against B16 melanocarcinoma in mice; format: functional, Mus musculus; in short: as §2
[22] = tested on: P388; test: Log of the tumor cell population at the end of treatment at 80 mg/kg (ip) against P388 Lymphocytic Leukemia in mice; format: functional, Mus musculus
[23] = tested on: P388; test: Log of the tumor cell population at the end of treatment at 40 mg/kg (ip) against P388 Lymphocytic Leukemia in mice; format: functional, Mus musculus
[24] = tested on: B16; test: Weight difference at 20 mg/kg (ip)against B16 melanocarcinoma in mice; format: functional, Mus musculus; in short: as §2
[25] = tested on: B16; test: Weight difference at 10 mg/kg (ip)against B16 melanocarcinoma in mice; format: functional, Mus musculus; in short: as §2
[26] = tested on: B16; test: Weight difference at 5 mg/kg (ip)against B16 melanocarcinoma in mice; format: functional, Mus musculus; in short: as §2
[27] = tested on: P388; test: Median survival time of test animals compared to controls at 10 mg/kg (ip) against P388 Lymphocytic Leukemia in mice; format: functional, Mus musculus; in short: as §4
[28] = tested on: B16; test: No. of cures on day 60 at 10 mg/kg (ip) against B16 melanocarcinoma in mice; format: functional, Mus musculus; in short: as §2
[29] = tested on: P388; test: Median survival time of test animals compared to controls at 20 mg/kg (ip) against P388 Lymphocytic Leukemia in mice; format: functional, Mus musculus; in short: as §4
[30] = tested on: P388; test: Median survival time of test animals compared to controls at 2.5 mg/kg (ip) against P388 Lymphocytic Leukemia in mice; format: functional, Mus musculus
In short: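 P388 leukemia cells given ip to male CDF1 mice; ip dosing began 24 h later, nine daily doses, as suspensions in Klucel (hydroxypropylcellulose) or water. Acute toxicity checked on day 5. Survival read on day 30 as median survival time of treated versus control mice (% T/C). Weight difference is treated minus control, in grams.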

[31] = tested on: P388; test: Weight difference at 2.5 mg/kg (ip)against P388 Lymphocytic Leukemia in mice; format: functional, Mus musculus; in short: as §1
[32] = tested on: B16; test: Weight difference at 40 mg/kg (ip)against B16 melanocarcinoma in mice; format: functional, Mus musculus; in short: as §2
[33] = tested on: P388; test: Weight difference at 80 mg/kg (ip)against P388 Lymphocytic Leukemia in mice; format: functional, Mus musculus; in short: as §1
[34] = tested on: P388; test: Log of the tumor cell population at the end of treatment at 5 mg/kg (ip) against P388 Lymphocytic Leukemia in mice; format: functional, Mus musculus

Compound `CC(C)NC(=O)OCc1c(COC(=O)NC(C)C)c(-c2ccc(Cl)c(Cl)c2)n2c1CC(OC(=O)CN(C)C)C2` (stereo not given) has a Weight change [1] of -1.3 g, a Weight change [2] of -2 g and a Cures [3] of 0. The T/C [4] was less than 100%, the T/C [5] was 106% and the solubility [6] was 19.6 µM (≈ 11.4 µg/mL). For the same compound, the Weight change [7] was -3.1 g, the Weight change [8] was -1.5 g and the Weight change [9] was -1.9 g. For the same compound, the T/C [10] was 152%, the T/C [11] was 144% and the T/C [12] was 117%. It also gave a T/C [13] of 174%, a Log cell kill [14] of -1.37 and a T/C [15] of 152%. It also gave a Cures [16] of 0, a Log cell kill [17] of -1.61 and a half-life [18] of 4.13 h. The Cures [19] was 1, the T/C [20] was 110% and the Cures [21] was 0. It also gave a Log cell kill [22] of -1.84, a Log cell kill [23] of -1.41 and a Weight change [24] of 0.5 g. For the same compound, the Weight change [25] was 0.2 T-C, the Weight change [26] was 0.2 g and the T/C [27] was 128%. The Cures [28] was 0, the T/C [29] was 146% and the Log cell kill [30] was -1.96. For the same compound, the T/C [30] was 101%, the Weight change [31] was 0.1 g and the Weight change [32] was -0.8 g. The Weight change [33] was -3.4 g and the Log cell kill [34] was -1.76.
